Experimental data reported in ChEMBL document CHEMBL1671785, “Synthesis, physical-chemical characterisation and biological evaluation of novel 2-amido-3-hydroxypyridin-4(1H)-ones: Iron chelators with the potential for treating Alzheimer's disease” (Bioorg Med Chem, 2011).
Activity calls are given as the source filed them. The calls are words filed in the database; no cut-off is given here.

Experiments:
[1] = Inhibition of soybean lipoxygenase after 15 mins; parameters: species or system Glycine max
Glycine max [2] = assay: Inhibition of soybean lipoxygenase at 100 uM after 15 mins
[3] = Lipophilicity, log D of the compound at pH 7.4; type: physicochemical; details: buffer
Method in brief: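 After centrifugal separation, the loss of aqueous-phase absorbance gives the octanol/buffer concentration ratio.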

Glycine max [4] = assay: Inhibition of soybean lipoxygenase at 10 uM after 15 mins
Method in brief: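 Soybean lipoxygenase in 0.2 M borate buffer, pH 9, was pre-incubated 15 min with the compound (100 µM solution, 10 µM final in cuvette). The reaction was started with linoleic acid (1 mM). Linoleic hydroperoxide formation was followed at 234 nm for 10 min, and rates were computed using ε = 23600 M⁻¹ cm⁻¹.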

[5] = Iron chelating activity of the compound; type: functional
Method in brief: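 Affinity is given as pM, the negative log of free Fe(III), at total metal 10⁻⁶ M and total ligand 10⁻⁵ M, pH 7.4. Stability constants come from automated potentiometric/spectrophotometric titration in 0.1 M KCl at 25 °C with 5 min equilibration per 0.1 pH step. Data analysed by pHab.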

[6] = Association constant pKa of the compound; type: physicochemical
Method in brief: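 Ligand pKa by automated potentiometric titration with spectral scans in 0.1 M KCl at 25 ± 0.1 °C. pH was raised or lowered in 0.1-unit steps with KOH or HCl, and readings were taken once pH drifted by <0.001 over 3 s. A 1 min equilibration was used at each step before analysis of the titration data.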

[7] = molecular target: Tyrosine 3-monooxygenase (Rattus norvegicus) (UniProt P04177); assay: Inhibition of tyrosine hydroxylase in rat striata at 10 uM after 20 mins
Tyrosine 3-monooxygenase (Rattus norvegicus), sequence (P04177 whole entry): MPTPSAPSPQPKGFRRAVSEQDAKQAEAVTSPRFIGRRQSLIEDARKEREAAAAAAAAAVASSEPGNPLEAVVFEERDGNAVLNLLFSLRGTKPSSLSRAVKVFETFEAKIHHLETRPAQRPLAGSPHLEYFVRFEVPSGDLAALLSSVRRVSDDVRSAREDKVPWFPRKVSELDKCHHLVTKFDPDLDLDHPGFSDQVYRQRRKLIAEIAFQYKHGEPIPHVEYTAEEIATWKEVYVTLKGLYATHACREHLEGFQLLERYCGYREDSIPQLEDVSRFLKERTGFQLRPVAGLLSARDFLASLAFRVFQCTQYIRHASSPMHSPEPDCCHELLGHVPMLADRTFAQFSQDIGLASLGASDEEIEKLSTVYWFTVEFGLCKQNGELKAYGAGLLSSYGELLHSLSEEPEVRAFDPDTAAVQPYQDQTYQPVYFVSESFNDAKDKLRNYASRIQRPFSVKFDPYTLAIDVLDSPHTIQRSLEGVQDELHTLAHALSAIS
Method in brief: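 Rat striatal homogenate (1:9 in 0.32 M sucrose, about 3 mg tissue) in 0.5 M potassium phosphate, pH 6.0, with m-hydroxybenzylhydrazine, 1 mM 6,7-dimethyltetrahydropterine and chelator (1–100 µM). The reaction is started with L-tyrosine (0.4 mM final) for 20 min at 37 °C. L-DOPA is extracted on alumina and quantified by HPLC against α-methyldopa. Triplicate; non-enzymatic background measured using 3-iodotyrosine.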

Cortical neurone = assay: Neuroprotective activity against FeNTA-induced loss of synaptic integrity in rat cortical neurones assessed as damage to cell bodies at 30 uM by phase contrast microscopy; type: functional

SMILES	EC50 [1] [µM]	inhibition (Glycine max [2]) [%]	logD [3]	inhibition (Glycine max [4]) [%]	Activity [5]	pKa [6]	Activity [7]	Activity (Cortical neurone)
CC(C)CNC(=O)CNC(=O)c1nccc(O)c1O.Cl	44	70	-0.33	9.3	20.6	6.2		
CCc1c(O)c(=O)ccn1CC	11	87.4		43				
CNC(=O)CNC(=O)c1nccc(O)c1O.Cl	56	68	-1.42	19.3	20.8	6.3		
CNC(=O)[C@H](Cc1ccccc1)NC(=O)c1nccc(O)c1O.Cl	25	71	-0.11	27.6	21.4	6.1	Active	
Cl.O=C(N[C@@H](Cc1ccccc1)C(=O)NCc1ccccc1)c1nccc(O)c1O	52	60	0.9	30.2	21.5	6	Active	
CNC(=O)[C@H](C)NC(=O)c1nccc(O)c1O.Cl	66	61	-1.1	2.7	19.1	6	inactive	
Cl.O=C(CNC(=O)c1nccc(O)c1O)NCc1ccccc1	54	62	0.01	8.3	19.1	6.2		
CC(C)CNC(=O)[C@H](C)NC(=O)c1nccc(O)c1O.Cl	37	71	-0.08	15.3	19.2	6		
CC(C)CNC(=O)[C@H](Cc1ccccc1)NC(=O)c1nccc(O)c1O.Cl	13	81	0.39	46.5	20.4	6	Active	
C[C@H](NC(=O)c1nccc(O)c1O)C(=O)NCc1ccccc1.Cl	80	54	0.03	3.3	18.9	6	inactive	Active
Cc1c(O)c(=O)ccn1C [DEFERIPRONE]	64	58						
